An excerpt weighted towards active compounds, which were near 3.6% of everything screened.
pPAFAH inh: inhibitors of human plasma PAF acetylhydrolase (pPAFAH); recombinant pPAFAH, FP-rhodamine probe fluorescence polarization; inhibition, % at 3.39 µM; actives 1.5% (n = 330,000); AID 463082;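 active = inhibition above the mean inhibition across the screen plus 3 SD, cut at about 25% in these data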;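 note: inhibitors block binding of the rhodamine activity-based probe so polarization drops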
Target sequence (Q13093 whole entry, looked up): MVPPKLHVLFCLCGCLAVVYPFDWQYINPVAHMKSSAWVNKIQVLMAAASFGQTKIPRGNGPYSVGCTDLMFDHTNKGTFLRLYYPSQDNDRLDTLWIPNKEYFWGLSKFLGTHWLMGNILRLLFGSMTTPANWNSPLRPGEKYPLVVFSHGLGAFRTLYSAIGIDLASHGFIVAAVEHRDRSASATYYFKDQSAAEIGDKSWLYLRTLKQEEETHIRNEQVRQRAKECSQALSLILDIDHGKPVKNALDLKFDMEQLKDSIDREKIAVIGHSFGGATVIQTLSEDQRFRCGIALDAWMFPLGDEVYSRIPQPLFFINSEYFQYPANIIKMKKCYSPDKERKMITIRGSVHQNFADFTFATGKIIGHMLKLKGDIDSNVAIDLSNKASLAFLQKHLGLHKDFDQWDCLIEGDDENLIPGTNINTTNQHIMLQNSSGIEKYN
PAFAH2 inh: PAFAH2 (human) inhibition | recombinant PAFAH2, FP-rhodamine activity probe, fluorescence polarization | inhibition, % at 3.39 µM | actives 0.99% (n = 340,000);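 active = inhibition above the mean over all tested compounds plus 3 SD, cut at about 30% in these data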;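 note: inhibitors block probe labeling of enzyme so polarization drops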
IMP-1 inh: inhibitors of Pseudomonas aeruginosa IMP-1 metallo-beta-lactamase | purified IMP-1, nitrocefin hydrolysis, epi-absorbance fluorescence | inhibition, % at 5.6 µM | actives 0.45% (n = 290,000) | AID 1556;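 active = inhibition above the mean plus 3 SD of all compounds in the same screening run, cut at about 4.5% in these data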
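assay system = purified recombinant IMP-1 metallo-beta-lactamase enzyme | schedule = 15 min preincubation plus 25 min reaction at 25 °C | signal = Epi-absorbance fluorescence, 480 nm excitation, 530 nm emission | read-out basis = percent inhibition from optical density relative to buffer-blank wells | controls = IMP-1 with DMSO as 0%, enzyme-free DMSO as 100%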
VIM-2 inh: blocks Pseudomonas aeruginosa VIM-2 metallo-beta-lactamase | purified VIM-2, nitrocefin hydrolysis, epi-absorbance fluorescence | inhibition, % at 5.6 µM | actives 0.89% (n = 290,000);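 active = inhibition above the mean of all tested compounds plus 3 SD, cutoff set per screening run, cut at about 7.5% in these data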;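 note: red hydrolysis product quenches plate fluorescence so inhibitors raise well fluorescence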
PAFAH1B3 inh: PAFAH1B3 (human) inhibition | inhibition, % at 3.39 µM | recombinant PAFAH1B3, FP-rhodamine probe, fluorescence polarization | Q15102 | actives 0.28% (n = 340,000) | AID 492972;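 active = inhibition above the screen-wide average of all tested compounds plus 3 SD, cut at about 25% in these data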
PAFAH1B2 inh: inhibitors of human PAFAH1B2. inhibition, % at 3.39 µM. AID 492953. P68402. actives 1.2% (n = 340,000). recombinant PAFAH1B2, FP-rhodamine activity probe, fluorescence polarization;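 active = inhibition above the mean of all tested compounds plus 3 SD, cut at about 24% in these data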
Target sequence (P68402 whole entry, looked up): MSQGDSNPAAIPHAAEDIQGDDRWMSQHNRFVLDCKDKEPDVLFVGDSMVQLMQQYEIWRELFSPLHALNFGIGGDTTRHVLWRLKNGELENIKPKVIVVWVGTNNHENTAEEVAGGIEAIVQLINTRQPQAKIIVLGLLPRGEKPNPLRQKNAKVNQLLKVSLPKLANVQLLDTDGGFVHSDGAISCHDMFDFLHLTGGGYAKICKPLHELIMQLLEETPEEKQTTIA
PAFAH2 FP conf: PAFAH2 (human) inhibition, confirmed; shares compounds with PAFAH2 inh; actives 65% (n = 2,300); recombinant PAFAH2, FP-rhodamine activity probe, fluorescence polarization; inhibition, % at 3.39 µM;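 active = mean inhibition over three repeats above a set limit taken from the earlier primary screen, cut at about 30% in these data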;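 note: inhibitor blocks binding of rhodamine activity probe so polarization falls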
Each line names hits and unclear results; the compound was inactive in the other large screens (follow-up assays come after a bar, where shown).

O=C(CNc1ccc(Cl)c(C(F)(F)F)c1)N1CCN(S(=O)(=O)c2ccccc2)CC1	PAFAH2 inh 45 (no result: pPAFAH inh, IMP-1 inh, VIM-2 inh) | PAFAH2 FP conf inactive
COC(=O)[C@@H](Cc1ccc(O)cc1)NC(=O)[C@H]1CCC(=O)N1C(=O)OCc1ccccc1	none
Cc1ccc(NC(=O)COC(=O)/C=C/c2cccs2)cc1	PAFAH2 inh 80 | PAFAH2 FP conf 73
C=CCC(NCc1ccccc1)c1ccccc1 (configuration not stated)	none
O=C(OCC(=O)c1cccc2ccccc12)c1ccc(CO)cc1	PAFAH2 inh 48 | PAFAH2 FP conf inactive
Cc1ccc(NC(=O)C2CCC(CNC(=O)[C@@H]3Cc4ccccc4CN3)CC2)c(C)c1 (some centres not stated)	none
CCOC(=O)C1=C(COC(=O)[C@H](C)NS(=O)(=O)c2ccc(NC(C)=O)cc2)NC(=O)NC1C (some centres not stated)	none (no result: IMP-1 inh, VIM-2 inh)
CN(C)CCN(C(=O)C1CCN(S(=O)(=O)c2cccs2)CC1)c1nc2ccccc2s1	none (no result: IMP-1 inh, VIM-2 inh)
O=C(Nc1cccc(Br)c1)c1ccc2c(c1)SC1=NS(=O)(=O)CCN12	none (no result: IMP-1 inh, VIM-2 inh)
COc1ccc(-c2nc3ccccc3c(=O)[nH]2)cc1	none
CCOC(=O)c1c(C)[nH]c(C(=O)NCCc2ccc(OC)c(OC)c2)c1C	none
COc1ccc(OC)c(NC(=O)C2C(C(=O)O)C3(Cl)C(Cl)=C(Cl)C2(Cl)C3(Cl)Cl)c1 (configuration not stated)	PAFAH2 inh 51 | PAFAH2 FP conf 40
COc1ccc(CCNC2CC(=O)N(CCc3ccccc3)C2=O)cc1 (configuration not stated)	none
O=C(COC(=O)c1cccnc1Cl)NC1CCCCCC1	PAFAH2 inh 73 (no result: IMP-1 inh, VIM-2 inh) | PAFAH2 FP conf 66
Cc1ccc(NC(=O)COC(=O)c2cccc(N3C(=O)c4ccccc4C3=O)c2)cc1	PAFAH2 inh 38.1 | PAFAH2 FP conf inactive
CCN(CC)S(=O)(=O)c1cccc(NC(=O)COC(=O)c2cccs2)c1	PAFAH2 inh 61 | PAFAH2 FP conf 46
COc1ccc(C(=O)OCC(=O)NCCCc2ccccc2)cc1[N+](=O)[O-]	PAFAH2 inh 30.4 | PAFAH2 FP conf inactive
O=C(NCC1CCCO1)NC12CC3CC(CC(C3)C1)C2 (configuration not stated)	PAFAH2 inh 33.5 | PAFAH2 FP conf inactive
CN(Cc1ccccc1)C(=O)COC(=O)COc1ccc(Cl)cc1	none (no result: IMP-1 inh, VIM-2 inh)
CC(CC(=O)Nc1nc2ccccc2[nH]1)n1ccnc1 (configuration not stated)	none
CSc1ccc(/C=C/C(=O)OCC(=O)NCC2CCCO2)cc1 (configuration not stated)	PAFAH2 inh 38.7 (no result: IMP-1 inh, VIM-2 inh) | PAFAH2 FP conf inactive
NC(=S)n1[nH]c(-c2ccc([N+](=O)[O-])cc2)c(N=Nc2cccc(Cl)c2)c1=O	PAFAH2 inh 36.3 (no result: pPAFAH inh) | PAFAH2 FP conf inactive
Cc1cc(CNCCN(C)C)c(C)n1-c1cc(S(=O)(=O)N2CCOCC2)ccc1N1CCCC1	none (no result: pPAFAH inh, IMP-1 inh, VIM-2 inh)
O=C(O)c1ccccc1NSc1ccccc1[N+](=O)[O-]	PAFAH2 inh 37.4 | PAFAH2 FP conf inactive
O=C(Nc1nnc(SCc2ccccc2Cl)s1)C1COc2ccccc2O1 (configuration not stated)	PAFAH2 inh 52.4 | PAFAH2 FP conf 40.9
O=C(/C=C/c1ccccc1)OCN1C(=O)c2ccccc2C1=O	PAFAH2 inh 33 | PAFAH2 FP conf inactive
O=C(/C=C/c1cccc(C(F)(F)F)c1)NNC(=O)c1ccncc1	none (no result: pPAFAH inh, IMP-1 inh, VIM-2 inh)
Cc1noc(C)c1COc1ccc(C(=O)OCc2nnc(-c3ccc(Cl)cc3)o2)cc1	PAFAH2 inh 66 | PAFAH2 FP conf 69
O=C1C(=O)N(CCCN2CCOCC2)C(c2ccc(F)cc2)/C1=C(\O)c1ccc2c(c1)OCCO2 (configuration not stated)	PAFAH2 inh 48 | PAFAH2 FP conf inactive
CCOc1ccc(C(=O)OCC(=O)NCCNC(=O)COC(=O)c2ccc(OCC)cc2)cc1	none
Cc1ncc(CSc2nccc(=O)[nH]2)c(CO)c1O	none
CCN(Cc1ccc(C#CCCO)cc1)CC1CCCN(CCc2cccc(F)c2)C1 (configuration not stated)	none
O=C(Nc1nnc(S(=O)(=O)N2CCCC2)s1)c1ccccc1Br	none
COc1ccc(C(=O)OCN2C(=O)c3ccccc3C2=O)cc1	PAFAH2 inh 37 | PAFAH2 FP conf inactive
Cc1ccc(NC(=O)C2CCCO2)c(Br)c1 (configuration not stated)	none (no result: IMP-1 inh, VIM-2 inh)
CCN1CCN(c2ccc(S(=O)(=O)N3CCCCC3)cc2NC(=O)c2cccc(C(F)(F)F)c2)CC1	none (no result: IMP-1 inh, VIM-2 inh)
Cc1ccc(S(=O)(=O)N2CCOCC2)cc1NC(=O)COC(=O)c1ccc(Br)cc1	PAFAH2 inh 41.7 (no result: IMP-1 inh, VIM-2 inh) | PAFAH2 FP conf 30.6
CCOc1cc(/C=C2\C(=O)N(c3nc(-c4ccc(Br)cc4)cs3)N=C2c2ccccc2)ccc1O	pPAFAH inh 41, PAFAH2 inh 55 | PAFAH2 FP conf 45
Cc1cc(C)cc(NC(=O)COC(=O)c2cccc(S(=O)(=O)N3CCCCC3)c2)c1	PAFAH2 inh 65 (no result: IMP-1 inh, VIM-2 inh) | PAFAH2 FP conf 52
CNc1ccc(C(=O)OCC(=O)NC(=O)NC2CCCC2)cc1[N+](=O)[O-]	PAFAH2 inh 41 (no result: IMP-1 inh, VIM-2 inh) | PAFAH2 FP conf inactive
COc1ccccc1NS(=O)(=O)c1ccc(C(=O)Nc2ncccc2O)cc1	PAFAH2 inh 55.1 (no result: IMP-1 inh, VIM-2 inh) | PAFAH2 FP conf 46.1
CON(C)C(=O)/C=C/c1ccc([B-](F)(F)F)cc1	none (no result: pPAFAH inh, IMP-1 inh, VIM-2 inh)
CC(C)(C)OC(=O)N1CCC(C(=O)Nc2ccc(C(=O)NC3CC3)cc2)CC1	none (no result: pPAFAH inh, IMP-1 inh, VIM-2 inh)
CCS(=O)(=O)c1ccc(O)c(NC(=O)/C=C/c2ccccc2)c1	PAFAH2 inh 74.7 | PAFAH2 FP conf 73.2
COc1ccccc1NS(=O)(=O)c1ccc(O)c(C(=O)OCC(=O)N2CCc3ccccc32)c1	PAFAH2 inh 45 | PAFAH2 FP conf inactive
C=CCn1c(O)c(C=Nc2ccc(Cc3ccncc3)cc2)c(=O)[nH]c1=S	PAFAH2 inh 32 | PAFAH2 FP conf inactive
CCN(CC)S(=O)(=O)c1ccc(O)c(C(=O)OCC(=O)N2c3ccccc3CC2C)c1 (configuration not stated)	PAFAH2 inh 75 | PAFAH2 FP conf 75
CC(C)CC(NC(=O)C1CCC(=O)N1C(=O)OCc1ccccc1)C(=O)NC(Cc1ccccc1)C(N)=O (configuration not stated)	PAFAH2 inh 52.2 | PAFAH2 FP conf 47.7
Cc1cc(Nc2cccc(Br)c2)c2ccccc2n1	PAFAH2 inh 50 (no result: IMP-1 inh, VIM-2 inh) | PAFAH2 FP conf inactive
CC(Oc1ccc2c3c(c(=O)oc2c1)CCCC3)C(=O)NCC(O)c1ccccc1 (configuration not stated)	none
CCCCn1c(N)c(N(CCOC)C(=O)COC(=O)CCOc2ccc(C)cc2)c(=O)[nH]c1=O	none (no result: IMP-1 inh, VIM-2 inh)
COc1cccc(N=c2oc3c(C)ncc(CO)c3cc2C(=O)Nc2ccccc2OC)c1	none (no result: pPAFAH inh, PAFAH2 inh, PAFAH1B3 inh, PAFAH1B2 inh)

From PubChem BioAssay
